Measured values published in the RNAGym collection of RNA variant scans (doi:10.1126/science.aae0568).
This sample holds only a part of the variants without activity.

B1: tRNA (parent)
chain: GUUCCGUUGGCGUAAUGGUAACGCGUCUCCCUCCUAAGGAGAAGACUGCGGGUUCGAGUCCCGUACGGAACG

Variants of: B1
Test: yeast fitness relative to wild type (ratio to wild type); higher = fitter; tRNA-Arg(CCU), competitive growth, 37 C, YPD
Method in brief: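 For this measurement, the tRNA-Arg(CCU) gene was varied by chemical synthesis at a 3% per-site mutation rate across 69 sites, and each variant was placed at the native genomic locus in Saccharomyces cerevisiae. The pooled strains went through a 24-hour competition in YPD at 37°C in six parallel replicates, with amplicons from start and end populations read by 100-nucleotide paired-end sequencing. Darwinian fitness relative to wild type followed from the change in each genotype's frequency. Genotypes needed ≥ 100 starting reads, and estimates < 0.5 were set to 0.5.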
GUUCCGUUGGAGUAAUGGUAACGCGUCUGCCUCCUAAGGAGAAGACUGCGGGUUCGGGUCCCGUACGGAACG [C11A C29G A57G] showed a yeast fitness of no more than 0.5. Variant GUUCCGUUGGAGUAAUGGUAACGCGUCUGCCUCCUAAGGAGAAGACUGCGGGUUCGAGUCCCGUACGGAACG [C11A C29G] has a yeast fitness of 0.654. GUUCCGUUGGAGUAAUGGUAACGCGUCUCCUUCCUAAGGAGAAGACUGCGGGUUCGAGUCCAGUACGGAACG [C11A C31U C62A] showed a yeast fitness of no more than 0.5. Work on GUUCCGUUGGAGUAAUGGUAACGCGUCUCCUUCCUAAGGAGAAGACUGCGGGUUCGAGUCCUGUACGGAACG [C11A C31U C62U] yielded a yeast fitness of 0.544. Work on GUUCCGUUGGAGUAAUGGUAACGCGUCUCGUCCCUAAGGAGGAGACUGCGGAUUCGAGUCCCGUACGGAACG [C11A C30G C31U U32C A42G G52A] yielded a yeast fitness of no more than 0.5. GUUCCGUUGGAGUAAUGGUAACGCGUCUCUCUCCUAAGGAGAAGACUGGAGGUUCGAGUCCCGAACGGAACG [C11A C30U C49G G50A U64A] gave a yeast fitness of no more than 0.5. For GUUCCGUUGGAGUAAUGGUAACGCGUCUGCCUCCUAAGGAGAAGACUGCGGGUUCGGGUCCCGUAAGGAACG [C11A C29G A57G C66A], the yeast fitness was no more than 0.5. With GUUCCGUUGGAGUAAUGGUAACGCGUCUCCUUCCUAAGGAGAAGACUGCGGGUUCGAGUCCCGUACGGCGCG [C11A C31U A69C A70G] the yeast fitness was no more than 0.5. GUUCCGUUGGAGUAAUGGUAACGCGUCUCCGUCCUAAGGAGAAGACUGCGGGUUCGAGUCCCGUACGGAUCG [C11A C31G A70U] showed a yeast fitness of no more than 0.5. For GUUCCGUUGGAGUAAUGGUAACGCGUCUCCUUCCUAAGGAGAAGACUGCGGGUUCAACUCCCGUACGGAACG [C11A C31U G56A G58C], the yeast fitness was 0.595. Work on GUUCCGUUGGAGUAAUGGUAACGCGUCUACCCCCUAAGGAGAAGACUGCGGGUUCGAGUCCCGUAUGGAACG [C11A C29A U32C C66U] yielded a yeast fitness of no more than 0.5. Work on GUUCCGUUGGAGUAAUGGUAACGCGUCUACCUCCUAAGGAGAAGACUGCGGGUUCAAGUCCCGUAGGGAACG [C11A C29A G56A C66G] yielded a yeast fitness of no more than 0.5. GUUCCGUUGGAGUAAUGGUAACGCGUCUCCUUCCUAAGGAGAAGACUGCGGGUUCGAGUCCCGUACGGAACG [C11A C31U] gave a yeast fitness of 0.664. In the case of GUUCCGUUGGAGUAAUGGUAACGCGUCUCCAUCCUAAGGAGAAGACUGCGGGUUCGAGUCCCGUACGGAACG [C11A C31A], the yeast fitness is reported as 0.524. Variant GUUCCGUUGGAGUAAUGGUAACGCGUUUCCCUCCUAAGGAGAAGACUGCGGGUUCCAGUCCCGUACGGAACG [C11A C27U G56C] has a yeast fitness of no more than 0.5. In the case of GUUCCGUUGGAGUAAUGGUAACGCGUCUACCUCCUAAGGAGAAGACUGCGGGUUCGGGUCCCGUCCGGAACG [C11A C29A A57G A65C], the yeast fitness is reported as no more than 0.5. GUUCCGUUGGAGUAAUGGUAACGCGUUUCCCUCCUAAGGAGAAGACUGCGGGUUCGAGUGCCGUACGGAACG [C11A C27U C60G] gave a yeast fitness of 0.532. In the case of GUUCCGUUGGAGUAAUGGUAACGCGUCUCCCUUCUAAGGAGAAGACUGUGGGUUCGAGUCUCGUACGGAACG [C11A C33U C49U C61U], the yeast fitness is reported as no more than 0.5. Work on GUUCCGUUGGAGUAAUGGUAACGCGUUUCCCUCCUAAGGAGAAGACUGCGGGUUCGAGUCGCGUACGGAACG [C11A C27U C61G] yielded a yeast fitness of no more than 0.5. In the case of GUUCCGUUGGAGUAAUGGUAACGCGUCUACCUCCUAAGGAGAAGAAUGCGGGUUCGAGUCCCGUACGGAGCG [C11A C29A C46A A70G], the yeast fitness is reported as 0.541. For GUUCCGUUGGAGUAAUGGUAACGCGUCUCCCUGCUAAGGAGACGACUGCGGGUUCGAGUCCCGUACGAAGCG [C11A C33G A43C G68A A70G], the yeast fitness was no more than 0.5. Work on GUUCCGUUGGAGUAAUGGUAACGCGUCUCCCUCAUAAGGAGAAGACUGCGGGUUCGACUCCCGUACGGAACG [C11A C34A G58C] yielded a yeast fitness of no more than 0.5. GUUCCGUUGGAGUAAUGGUAACGCGUCUCCAUCCUAAGGAGAAGACUGCGGGUUCGAGUCACGUACGGAACG [C11A C31A C61A] gave a yeast fitness of 0.563. With GUUCCGUUGGAGUAAUGGUAACGCGUCUCCAUCCUAAGGAGAAGACUGCGCGUUCGAGUCCCGUACGGAACG [C11A C31A G51C] the yeast fitness was no more than 0.5. GUUCCGUUGGAGUAAUGGUAACGCGUCUCACUCCUAAGGAGAAGACUGCGGCUUCGAGUCCCGUGCGGAACG [C11A C30A G52C A65G] showed a yeast fitness of no more than 0.5. For GUUCCGUUGGAGUAAUGGUAACGCGUCUCCGUCGUAAGGAGAAGAGUGCGGGUUCGAGACCCAUACGGAACG [C11A C31G C34G C46G U59A G63A], the yeast fitness was no more than 0.5. GUUCCGUUGGAGUAAUGGUAACGCGUCUACCUCCUAAGGAGAAGACUGCGGCUUCGAGUCCCGUACGCAACG [C11A C29A G52C G68C] showed a yeast fitness of no more than 0.5. With GUUCCGUUGGAGUAAUGGUAACGCGUCUCCUUCCUAAGGAGAAGACUGCGGGAUCGAGUCCCGUACGGAACG [C11A C31U U53A] the yeast fitness was 0.513. GUUCCGUUGGAGUAAUGGUAACGCGUCUCUCUCCUAAGGAGAAGACUGAGGGUUCGAGUCCCGUACGGAACG [C11A C30U C49A] showed a yeast fitness of no more than 0.5. GUUCCGUUGGAGUAAUGGUAACGCGUCUCGCUCCUAAGGAGAAGACUCCGGGUUCGAGUCCCGUACGGAACG [C11A C30G G48C] gave a yeast fitness of no more than 0.5. For GUUCCGUUGGAGUAAUGGUAACGCGUCUCCCUUCUAAGGAGAUGACUGCGGGUUCGAGUCCCGUACAGAACG [C11A C33U A43U G67A], the yeast fitness was no more than 0.5. With GUUCCGUUGGAGUAAUGGUAACGCGUCUCCCUUCUAAGGAGAAGACUGCGGGUUCGAGUGCCGUACGGAACG [C11A C33U C60G] the yeast fitness was 0.531. With GUUCCGUUGGAGUAAUGGUAACGCGUCUCCAUCCUAAGGAGAAGACUGCGGGUUCGAGUCCCGUACGCAACG [C11A C31A G68C] the yeast fitness was no more than 0.5. GUUCCGUUGGAGUAAUGGUAACGCGUCUCCCUACUCAGGAGAAGACUGCGGGUUCGAGUCCCGUACGGAACG [C11A C33A A36C] showed a yeast fitness of 0.506. For GUUCCGUUGGAGUAAUGGUAACGCGUCUUCCUCCUAAGGAGACGACUGCGGGUUCGAGUCCCGUACGGAACG [C11A C29U A43C], the yeast fitness was 0.599. GUUCCGUUGGAGUAAUGGUAACGCGUCUCCCUUCUAAGGAGAAGACUGCGGGUCCGAGUCCCGUACGGAACG [C11A C33U U54C] showed a yeast fitness of no more than 0.5. Variant GUUCCGUUGGAGUAAUGGUAACGCGUCUCCAUCCUAAGGAGAAGACUGCGGGAUCGAGUCCCGUACGGAACG [C11A C31A U53A] has a yeast fitness of no more than 0.5. With GUUCCGUUGGAGUAAUGGUAACGCGUCUCGUCCCUAAGGAGAAGACUGCGGAUUCGAGUCCCGUACGGAACG [C11A C30G C31U U32C G52A] the yeast fitness was 0.566.
